Experimental data taken from ChEMBL document CHEMBL4813972, “A grafted peptidomimetic for EGFR heterodimerization inhibition: Implications in NSCLC models” (Eur J Med Chem, 2021).
The source made the active and inactive calls. The calls are words filed in the database; no cut-off is given here.

Columns and labels:
NCI-H1975 = assay: Synergistic antiproliferative activity against human NCI-H1975 cells assessed as combination index after 72 hrs in presence of lapatinib by cell titer glo assay; type: functional
[1] = biological target: Receptor tyrosine-protein kinase erbB-2 (Homo sapiens) (UniProt P04626); assay: Binding affinity to HER2 domain IV (unknown origin) by SPR analysis
[2] = biological target: Receptor tyrosine-protein kinase erbB-2 (Homo sapiens) (UniProt P04626); assay: Inhibition of HER2 ECD in human A549 cells assessed as reduction in HER2 intracellular kinase domain phosphorylation at 1 uM incubated for 40 hrs by Western blot analysis; type: cell-based
MCF7 = assay: Antiproliferative activity against human MCF7 cells with silenced HER2 assessed as cell growth inhibition incubated for 72 hrs by cell titer glo assay; type: functional, cell-based; conditions: MCF7, 72 h
How it was run: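 Cells seeded at 1×10^4 per well, left overnight at 37 °C/5% CO2, then exposed to a concentration series of peptide (up to 200, down to 0.01 μM) for 72 h. 1% SDS and 1% DMSO served as controls. Cells were PBS-washed, CellTiter-Glo added and luminescence read. IC50 taken from three independent experiments per cell line.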

[3] = Thermal stability of compound at 15 uM incubated at 25 to 75 degC in presence of DTT by circular dichroism spectrometry; type: physicochemical
[4] = Toxicity in BALB/c mouse assessed as Ki-67 expression in spleenocytes at 6 mg/kg, iv administered on day 0 and 10 and spleenocytes collected on day 13 and incubated for 48 hrs by flow cytometry analysis; type: organism-based; conditions: in vivo, 360 h, time 15 day
How it was run: (§1)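 Female BALB/c mice given 6 mg/kg peptide in PBS i.v. (or PBS) on days 0 and 10, 12 mice in total. Splenocytes harvested day 13, RBC-lysed, and ≥2×10^6 cultured 48 h in RPMI/10% FBS with control media or peptide. Cells then stained for viability, CD3/CD4/CD8a and intracellular Ki67, and analyzed by flow cytometry.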

[5] = Thermal stability of compound at 15 uM incubated at 25 to 75 degC by MALDI-TOF analysis; type: physicochemical
How it was run: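 Peptide at 15 μM in acetonitrile heated from 25 to 75 °C. Mass checked at 25, 50 and 70 °C and at the end of the run.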

[6] = Toxicity in BALB/c mouse assessed as Ki-67 expression in CD8+ at 6 mg/kg, iv administered on day 0 and 10 and spleenocytes collected on day 13 and incubated for 48 hrs by flow cytometry analysis; type: organism-based; conditions: in vivo, 360 h, time 15 day; how it was run: as §1
[7] = Toxicity in BALB/c mouse assessed as Ki-67 expression in CD4+ at 6 mg/kg, iv administered on day 0 and 10 and spleenocytes collected on day 13 and incubated for 48 hrs by flow cytometry analysis; type: organism-based; conditions: in vivo, 360 h, time 15 day; how it was run: as §1
[8] = biological target: Receptor tyrosine-protein kinase erbB-2 (Homo sapiens) (UniProt P04626); assay: Binding affinity to HER2 (unknown origin) assessed as reduction in heterodimerization of HER2/EGFR by competitive based SPR analysis
How it was run: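 Competitive SPR: EGFR with EGF immobilized on a CM5 chip. HER2 protein fixed at 200 nM was preincubated 15 min in HEPES buffer with varying peptide, then injected. Read-out was the drop in response units. Surface regenerated with glycine pH 2.2 between injections.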

A549 = assay: Antitumor activity in Red-Fluc transfected human A549 cells harbouring KRAS mutant/wild type EGFR xenografted in Foxn1nu/Foxn1+ mouse assessed as reduction in tumor growth by measuring relative luminescence intensity at 6 mg/kg, iv treated twice a week measured after 2 weeks relative to vehicle; type: functional, organism-based

Receptor tyrosine-protein kinase erbB-2 (Homo sapiens), sequence (P04626 whole entry, the tested form may be a part): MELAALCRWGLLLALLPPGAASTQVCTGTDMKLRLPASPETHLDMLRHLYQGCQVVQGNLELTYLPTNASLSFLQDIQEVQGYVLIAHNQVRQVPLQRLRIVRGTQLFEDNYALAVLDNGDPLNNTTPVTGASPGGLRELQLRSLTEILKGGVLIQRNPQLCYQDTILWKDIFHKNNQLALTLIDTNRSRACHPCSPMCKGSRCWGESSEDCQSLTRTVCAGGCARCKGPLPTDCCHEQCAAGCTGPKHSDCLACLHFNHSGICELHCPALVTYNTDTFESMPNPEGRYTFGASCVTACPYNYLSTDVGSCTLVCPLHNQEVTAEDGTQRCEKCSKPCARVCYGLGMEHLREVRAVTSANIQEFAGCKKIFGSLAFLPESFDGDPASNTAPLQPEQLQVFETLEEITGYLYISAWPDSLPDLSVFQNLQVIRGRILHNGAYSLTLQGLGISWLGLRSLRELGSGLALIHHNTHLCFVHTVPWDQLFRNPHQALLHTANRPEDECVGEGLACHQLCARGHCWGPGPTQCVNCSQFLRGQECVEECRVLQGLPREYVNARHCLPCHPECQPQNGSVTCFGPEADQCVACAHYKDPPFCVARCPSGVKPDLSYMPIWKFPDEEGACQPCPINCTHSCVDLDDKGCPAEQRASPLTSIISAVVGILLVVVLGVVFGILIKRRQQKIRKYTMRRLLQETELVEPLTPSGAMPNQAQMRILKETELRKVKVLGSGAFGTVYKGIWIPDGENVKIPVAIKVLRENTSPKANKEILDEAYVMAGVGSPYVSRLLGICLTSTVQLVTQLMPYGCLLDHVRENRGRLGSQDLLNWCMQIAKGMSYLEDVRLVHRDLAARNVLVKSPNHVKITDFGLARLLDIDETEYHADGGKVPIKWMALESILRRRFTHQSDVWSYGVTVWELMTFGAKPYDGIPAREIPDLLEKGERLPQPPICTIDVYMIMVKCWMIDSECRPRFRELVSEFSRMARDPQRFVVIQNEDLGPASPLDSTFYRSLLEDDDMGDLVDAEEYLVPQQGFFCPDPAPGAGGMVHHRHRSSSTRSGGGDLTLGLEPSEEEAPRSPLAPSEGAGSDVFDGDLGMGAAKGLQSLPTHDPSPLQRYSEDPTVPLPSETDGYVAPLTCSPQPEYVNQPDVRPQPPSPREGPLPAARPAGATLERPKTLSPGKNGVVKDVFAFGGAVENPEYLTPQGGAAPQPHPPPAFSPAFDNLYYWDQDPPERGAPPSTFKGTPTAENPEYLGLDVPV

CC[C@H](C)[C@H]1C(=O)NC(=O)[C@H](CCCNC(=N)N)NC(=O)C[C@@H](c2cccc3ccccc23)NC(=O)N[C@H]2CSSC[C@H](NC(=O)C[C@@H](c3cccc4ccccc34)NC(=O)[C@H](CCCNC(=N)N)NC(=O)[C@@H]3CCCN3C(=O)[C@@H]3CCCN13)C(=O)N[C@@H](Cc1ccccc1)C(=O)N1CCC[C@H]1C(=O)N[C@@H](CC(=O)O)C(=O)NC(=O)[C@H](CC(=O)O)NC(=O)[C@H](Cc1ccccc1)NC2=O
CI (NCI-H1975): 0.83
Activity [1]: Dose-Dependent Effect
inhibition [2]: Active
IC50 (MCF7): > 20 µM
Stabilty [3]: Stable
Activity [4]: Non-Toxic
Stabilty [5]: Stable
Activity [6]: Non-Toxic
Activity [7]: Non-Toxic
Activity [8]: Active
Activity (A549): Active
